# PAFAH1B3 inh – PAFAH1B3 (human) inhibition; Q15102; recombinant PAFAH1B3, FP-rhodamine probe, fluorescence polarization; inhibition, % at 3.39 µM; 340,000 tested, 0.28% active; AID 492972;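 active = inhibition above the screen-wide average of all tested compounds plus 3 SD, cut at about 25% in these data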;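 also: 0% = enzyme with DMSO only and 100% = wells lacking PAFAH1B3 protein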
# PAFAH1B2 inh – PAFAH1B2 (human) inhibition. inhibition, % at 3.39 µM. AID 492953. P68402. recombinant PAFAH1B2, FP-rhodamine activity probe, fluorescence polarization. 340,000 tested, 1.2% active;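 active = inhibition above the mean of all tested compounds plus 3 SD, cut at about 24% in these data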;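 also: 0% = enzyme with DMSO and 100% = wells lacking PAFAH1B2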
# ASAP1 GAP inh – inhibitors of human ASAP1 ArfGAP activity | Q9ULH1 | ASAP1-stimulated ARF1 GTP hydrolysis, GDP FP detection | inhibition, % at 16.5 µM | 360,000 tested, 0.19% active; in the data active = inhibition above about 25%;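 also: 0% = vehicle with enzyme and substrate and 100% = no enzyme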
# PAFAH2 FP inh – PAFAH2 (human) inhibition; inhibition, % at 3.39 µM; recombinant PAFAH2, FP-rhodamine activity probe, fluorescence polarization; Q99487; 340,000 tested, 0.99% active;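 active = inhibition above the mean over all tested compounds plus 3 SD, cut at about 30% in these data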;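 also: inhibitors block probe labeling of enzyme so polarization drops; 0% = enzyme with DMSO and 100% = wells lacking PAFAH2 protein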
# ARFGAP1 inh – inhibits rat ARF GTPase activating protein 1; Q62848; Arfgap1-stimulated ARF1 GTP hydrolysis, GDP FP detection; inhibition, % at 16.5 µM; 360,000 tested, 0.26% active; AID 651572;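 active = inhibition above a per-plate limit, mean inhibition of low control wells plus 3 SD, cut at about 25% in these data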;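 also: 0% = DMSO wells with enzyme and 100% = wells lacking Arfgap1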
#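 System: truncated rat Arfgap1 GAP domain / Benchmarks: high control wells lacking Arfgap1, low control full reaction with DMSO / Times: compound-enzyme preincubation 20 min, reaction 120 min, detection 60 min, 25 °C / Repeats: one replicate per compound / Also added: human ARF1(Δ1-17)-GTP substrate / Measured by: Tracer-displacement fluorescence polarization with EDTA stop, 620/688 nm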
# pPAFAH FP inh – inhibitors of human plasma PAF acetylhydrolase (pPAFAH) | recombinant pPAFAH, FP-rhodamine probe fluorescence polarization | Q13093 | AID 463082 | inhibition, % at 3.39 µM | 330,000 tested, 1.5% active;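 active = inhibition above the mean inhibition across the screen plus 3 SD, cut at about 25% in these data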;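 also: inhibitors block binding of the rhodamine activity-based probe so polarization drops; 0% = enzyme with DMSO and 100% = wells lacking pPAFAH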
# Target sequence (Q13093 whole entry, looked up): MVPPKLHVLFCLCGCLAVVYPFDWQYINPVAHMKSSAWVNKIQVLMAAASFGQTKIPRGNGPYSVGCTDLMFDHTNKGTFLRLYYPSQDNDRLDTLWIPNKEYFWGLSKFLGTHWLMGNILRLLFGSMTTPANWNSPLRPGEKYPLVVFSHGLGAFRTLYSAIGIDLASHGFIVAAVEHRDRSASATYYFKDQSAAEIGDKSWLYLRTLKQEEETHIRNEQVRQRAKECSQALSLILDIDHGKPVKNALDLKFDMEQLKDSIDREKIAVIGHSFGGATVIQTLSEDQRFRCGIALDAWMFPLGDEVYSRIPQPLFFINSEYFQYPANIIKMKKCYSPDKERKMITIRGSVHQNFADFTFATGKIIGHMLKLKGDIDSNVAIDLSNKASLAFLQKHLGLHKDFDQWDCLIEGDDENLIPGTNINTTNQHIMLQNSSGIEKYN
# PAFAH2 FP conf – confirmation of human PAFAH2 inhibitors. shares compounds with PAFAH2 FP inh. recombinant PAFAH2, FP-rhodamine activity probe, fluorescence polarization. inhibition, % at 3.39 µM. 2,300 tested, 65% active;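 active = mean inhibition over three repeats above a set limit taken from the earlier primary screen, cut at about 30% in these data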;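 also: inhibitor blocks binding of rhodamine activity probe so polarization falls; 0% = enzyme with DMSO and 100% = wells lacking PAFAH2 protein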
# Starred values were filed as active, the others as inactive; . = not tested or not shown. Shown are actives, neighbours in structure and some others; about 2.7% of the full set was active somewhere.
SMILES,PAFAH1B3 inh,PAFAH1B2 inh,ASAP1 GAP inh,PAFAH2 FP inh,ARFGAP1 inh,pPAFAH FP inh,PAFAH2 FP conf
CCc1nnc(NC(=O)CC23CC4CC(CC(C4)C2)C3)s1,2,19,-8,7,12,4,.
O=C(Cc1ccccc1)N1O[C@H]2C=C[C@@H]1C2,.,.,-10,.,-13,.,.
CC(C)CSC1=NSC2=NC(=O)/C(=C\c3coc4ccccc4c3=O)C(=N)N12,21,23,15,36*,-11,10,22
CN(C(=O)COC(=O)c1ccc2ccccc2n1)c1ccccc1,8,-2,-3,4,2,7,.
CNC12CCc3cc(OC)c(OC)c(c31)-c1cc3c(cc1C2)OCO3 (stereo not drawn),.,.,9,.,-7,.,.
CC(=O)Nc1ccc(C(=O)OCC(=O)NC(=O)NC(C)(C)C)cc1,7,1,2,41*,-14,3,31*
Cc1ccc(NC(=O)COC(=O)c2ccccc2F)cc1S(=O)(=O)N1CCCCC1,-1,1,-5,67*,0,.,59*
CCc1cccc2c(C(=O)CN3C(=O)NC4(CCc5ccccc54)C3=O)c[nH]c12 (stereo not drawn),-2,9,-3,7,0,-1,.
O=[N+]([O-])c1ccc(O)c(N=Cc2sc3ccccc3c2O)c1,3,-5,10,33*,4,14,16
COc1cccc(NC(=O)COC(=O)c2ccc(F)cc2F)c1,2,4,-1,73*,-7,21,61*
Cc1ccccc1S(=O)(=O)N(C)C[C@@H]1OCc2cn(nn2)CCCC(=O)N([C@H](C)CO)C[C@H]1C,.,.,-1,.,8,.,.
CCOc1ccc(C(=O)OCc2nnc(-c3cccs3)o2)cc1OC,9,0,16,85*,5,-4,79*
Cc1ccc(NC(=O)CCNS(=O)(=O)c2ccccc2)c(C(=O)c2ccccc2)c1,11,8,-12,-1,6,-2,.
CCOc1ccc(S(=O)(=O)Nc2ccc(C(=O)NCC(c3ccc(OC)cc3)N3CCOCC3)cc2)cc1 (stereo not drawn),-5,2,1,0,10,0,.
Cc1ccc(-n2c(Cc3ccccc3)n[nH]c2=S)c(C)c1,3,7,15,-2,-6,-5,.
Cc1cccc([N+](=O)[O-])c1NC(=O)CSc1nnc2ccccn12,6,4,-3,-1,-19,-2,.
COc1ccc2nc3cccc(OC)c3nc2c1,16,10,-3,6,7,22,.
O=c1oc(-c2ccccc2)nc2sc3c(c12)CCCC3,6,-1,12,49*,4,-5,37*
Cn1cccc1C(=O)NC(=O)COC(=O)c1ccc(S(C)(=O)=O)cc1,8,2,1,-1,7,2,.
C[n+]1c(-c2ccccc2)cc2c(=Cc3ccccc3)c3ccccc3n21,20,-5,11,59*,13,.,15
Oc1ccc(Cl)cc1/C=C/c1ccc2cccc(O)c2n1,18,6,17,6,4,.,.
Nc1nc2c(ncn2[C@@H]2O[C@H](C(=O)NCC(c3ccccc3)c3ccccc3)[C@@H](O)[C@H]2O)c(=O)[nH]1,.,.,-2,.,14,.,.
CCC(=O)Nc1ccc(C(=O)OCC(=O)c2cccs2)cc1,0,1,4,34*,-1,-4,32*
Cc1ccc(/C=C/C(=O)OCC(=O)NC(C)C)o1,4,4,1,35*,-17,4,6
Cc1ccccc1NC(=O)C1Cc2ccccc2C(=O)O1 (stereo not drawn),13,4,4,36*,4,11,30*
Cc1ccc(SCc2[nH]nc3c2C(c2ccc(C)o2)C(C#N)=C(N)O3)cc1 (stereo not drawn),3,21,-5,13,-14,0,.
